Reference: ChEMBL document CHEMBL3227949, “Antimalarials. 4. Trichloronaphthalene amino alcohols” (1979)
Activity calls are given as the source filed them. No cut-off for these calls is given here.

What was measured:
Plasmodium berghei [1] = experiment: Antimalarial activity against sc dosed Plasmodium berghei infected in mouse assessed as dose resulting in mean survival time […]; type: functional; details: read-out: MED
Plasmodium berghei [2] = experiment: Antimalarial activity against Plasmodium berghei infected in mouse assessed as change in mean survival time at 10 mg/kg, sc administered as single dose 72 hrs after parasite infection (reference value: 6.1 days); type: functional; details: route subcutaneous
Plasmodium berghei [3] = experiment: Antimalarial activity against Plasmodium berghei infected in mouse assessed as change in mean survival time at 20 mg/kg, sc administered as single dose 72 hrs after parasite infection (reference value: 6.1 days); type: functional; details: route subcutaneous
Plasmodium berghei [4] = experiment: Antimalarial activity against Plasmodium berghei infected in mouse assessed as change in mean survival time at 40 mg/kg, sc administered as single dose 72 hrs after parasite infection (reference value: 6.1 days); type: functional; details: route subcutaneous
Plasmodium berghei [5] = experiment: Antimalarial activity against Plasmodium berghei infected in mouse assessed as curing of parasite infection at 640 mg/kg, sc administered as single dose 72 hrs after parasite infection; type: functional, organism-based; set-up: dose 640 mg/kg
Plasmodium berghei [6] = experiment: Antimalarial activity against Plasmodium berghei infected in mouse assessed as curing of parasite infection at 160 mg/kg, sc administered as single dose 72 hrs after parasite infection; type: functional, organism-based; set-up: dose 160 mg/kg
Procedure, shortened: (§1)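 Mice (five per group) infected with P. berghei were given a single subcutaneous dose 72 h after infection. Increase in mean survival time over infected untreated controls was recorded, and an increase of at least 100% counted as activity. The screen was run by Rane Laboratories.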

Plasmodium berghei [7] = experiment: Antimalarial activity against Plasmodium berghei infected in mouse assessed as curing of parasite infection at 320 mg/kg, sc administered as single dose 72 hrs after parasite infection; type: functional, organism-based; set-up: dose 320 mg/kg; procedure, shortened: as §1
Plasmodium berghei [8] = experiment: Antimalarial activity against Plasmodium berghei infected in mouse assessed as change in mean survival time at 80 mg/kg, sc administered as single dose 72 hrs after parasite infection (reference value: 6.1 days); type: functional; details: route subcutaneous
Plasmodium berghei [9] = experiment: Antimalarial activity against Plasmodium berghei infected in mouse assessed as change in mean survival time at 640 mg/kg, sc administered as single dose 72 hrs after parasite infection (reference value: 6.1 days); type: functional; details: route subcutaneous

Structure (SMILES)	minimal effective dose (Plasmodium berghei [1]) [mg/kg]	MST (Plasmodium berghei [2]) [days]	MST (Plasmodium berghei [3]) [days]	MST (Plasmodium berghei [4]) [days]	Activity (Plasmodium berghei [5])	Activity (Plasmodium berghei [6])	Activity (Plasmodium berghei [7])	MST (Plasmodium berghei [8]) [days]	MST (Plasmodium berghei [9]) [days]
Cl.OC(c1cc(-c2ccc(Cl)cc2)nc2c(Cl)cc(Cl)cc12)C1CCCCN1 (stereo not given)	5	–	–	–	–	–	–	–	–
CCCCN(CCCC)CC(O)c1cc(-c2ccc(Cl)cc2)cc2c(Cl)cc(Cl)cc12.Cl (stereo not given)	10	7.9	9.5	10.5	Active	–	–	–	–
CCCCN(CCCC)CCC(O)c1cc(-c2ccc(Cl)cc2)cc2c(Cl)cc(Cl)cc12.Cl (stereo not given)	–	2.9	12.1	–	Active	Active	Active	–	–
CC(=O)O.OC(c1cc(-c2ccc(Cl)cc2)cc2c(Cl)cc(Cl)cc12)C1CCCCN1 (stereo not given)	20	0.5	1.1	–	–	–	–	–	–
CCCCN(CCCC)CC(O)c1cc(-c2ccc(Cl)cc2)nc2c(Cl)cc(Cl)cc12.Cl (stereo not given)	10	–	–	–	–	–	–	–	–
Cl.OC(CC1CCCCN1)c1cc(-c2ccc(Cl)cc2)cc2c(Cl)cc(Cl)cc12 (stereo not given)	–	3.6	9.8	11.8	–	–	–	16.6	6
